ChEMBL document CHEMBL1759857, “Synthesis and evaluation of isatin analogs as caspase-3 inhibitors: introduction of a hydrophilic group increases potency in a whole cell assay” (Bioorg Med Chem Lett, 2011)

target: T1, Caspase-3 (Homo sapiens, UniProt P42574); assay: Inhibition of staurosporine induced activation of caspase 3 activation in human Hela cells assessed as hydrolysis of Z-DEVD-R110 substrate by microplate fluorescence assay; assay type: cell-based
T1 sequence (P42574 whole entry): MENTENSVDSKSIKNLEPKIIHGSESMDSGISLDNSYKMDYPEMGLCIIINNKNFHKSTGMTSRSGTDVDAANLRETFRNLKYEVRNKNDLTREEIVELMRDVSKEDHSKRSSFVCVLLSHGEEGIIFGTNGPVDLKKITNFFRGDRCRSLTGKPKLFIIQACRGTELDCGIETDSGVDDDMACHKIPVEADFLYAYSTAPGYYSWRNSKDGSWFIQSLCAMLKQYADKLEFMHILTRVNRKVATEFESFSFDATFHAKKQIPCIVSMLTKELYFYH
Procedure, shortened: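 HeLa cells were seeded at 1-2×10^4 per well and left to adhere overnight at 37°C in 5% CO2. […] A homogeneous caspase-3/7 kit with cell-permeable Z-DEVD-R110 was then used, reading fluorescence at ex 485/em 535 nm. EC50 was taken from dose-response curves, as mean ± SD of ≥3 independent experiments.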

| SMILES | EC50 |
| --- | --- |
| O=C1Nc2ccc(S(=O)(=O)N3CC[C@H]3COc3ccccc3)cc2C1=O | 9570 nM |
| O=C1C(=O)N(Cc2cn(CCF)nn2)c2ccc(S(=O)(=O)N3CC[C@H]3COc3cccnc3)cc21 | 420 nM |
| O=C1C(=O)N(Cc2ccc(OCCF)cc2)c2ccc(S(=O)(=O)N3CC[C@H]3COc3ccccc3)cc21 | 2000 nM |
| O=C1C(=O)N(Cc2ccc(OCCOCCF)cc2)c2ccc(S(=O)(=O)N3CC[C@H]3COc3ccccc3)cc21 | 2150 nM |
| COc1ccc(CN2C(=O)C(=O)c3cc(S(=O)(=O)N4CC[C@H]4COc4cccnc4)ccc32)cc1 | 450 nM |
| O=C1Nc2ccc(S(=O)(=O)N3CCC[C@H]3COc3ccccc3)cc2C1=O | 11500 nM |
| COc1ccc(CN2C(=O)C(=O)c3cc(S(=O)(=O)N4CCC[C@H]4COc4cccnc4)ccc32)cc1 | 450 nM |
| O=C1C(=O)N(Cc2ccccc2)c2ccc(S(=O)(=O)N3CCC[C@H]3COc3ccccc3)cc21 | 3670 nM |
| CN1C(=O)C(=O)c2cc(S(=O)(=O)N3CC[C@H]3COc3ccccc3)ccc21 | 3250 nM |
| O=C1C(=O)N(Cc2cn(CCF)nn2)c2ccc(S(=O)(=O)N3CCC[C@H]3COc3cccnc3)cc21 | 350 nM |
| O=C1C(=O)N(Cc2cn(CCF)nn2)c2ccc(S(=O)(=O)N3CC[C@H]3COc3ccc(F)cc3F)cc21 | 1060 nM |
| O=C1C(=O)N(Cc2ccc(OCCF)cc2)c2ccc(S(=O)(=O)N3CC[C@H]3COc3cccnc3)cc21 | 380 nM |
| O=C1C(=O)N(Cc2ccc(OCCF)cc2)c2ccc(S(=O)(=O)N3CC[C@H]3COc3ccc(F)cc3F)cc21 | 1390 nM |
| COc1ccc(CN2C(=O)C(=O)c3cc(S(=O)(=O)N4CC[C@H]4COc4ccccc4)ccc32)cc1 | 3070 nM |
| O=C1C(=O)N(Cc2ccc(OCCF)cc2)c2ccc(S(=O)(=O)N3CCC[C@H]3COc3ccc(F)cc3F)cc21 | 2500 nM |

target: T1, Caspase-3; assay: Inhibition of human caspase 3 by fluorometric assay
Procedure, shortened: (§1)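 Recombinant caspases were tested in a standard fluorometric enzyme assay. IC50 is reported as mean ± SD of at least three independent assays.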

| SMILES | IC50 |
| --- | --- |
| O=C1C(=O)N(Cc2cn(CCF)nn2)c2ccc(S(=O)(=O)N3CC[C@H]3COc3cccnc3)cc21 | 5.6 nM |
| O=C1C(=O)N(Cc2ccc(OCCF)cc2)c2ccc(S(=O)(=O)N3CC[C@H]3COc3ccccc3)cc21 | 8.6 nM |
| O=C1C(=O)N(Cc2ccc(OCCOCCF)cc2)c2ccc(S(=O)(=O)N3CC[C@H]3COc3ccccc3)cc21 | 27.9 nM |
| COc1ccc(CN2C(=O)C(=O)c3cc(S(=O)(=O)N4CC[C@H]4COc4cccnc4)ccc32)cc1 | 3.3 nM |
| O=C1C(=O)N(Cc2cn(CCF)nn2)c2ccc(S(=O)(=O)N3CCC[C@H]3COc3cccnc3)cc21 | 4.5 nM |
| O=C1C(=O)N(Cc2cn(CCF)nn2)c2ccc(S(=O)(=O)N3CC[C@H]3COc3ccc(F)cc3F)cc21 | 13.4 nM |
| O=C1C(=O)N(Cc2ccc(OCCF)cc2)c2ccc(S(=O)(=O)N3CC[C@H]3COc3cccnc3)cc21 | 3.6 nM |
| O=C1C(=O)N(Cc2ccc(OCCF)cc2)c2ccc(S(=O)(=O)N3CC[C@H]3COc3ccc(F)cc3F)cc21 | 12 nM |
| O=C1C(=O)N(Cc2ccc(OCCF)cc2)c2ccc(S(=O)(=O)N3CCC[C@H]3COc3ccc(F)cc3F)cc21 | 15.2 nM |

target: T2, Caspase-1 (Homo sapiens, UniProt P29466); assay: Inhibition of caspase 1 by fluorometric assay; procedure, shortened: as §1
T2 sequence (P29466 whole entry): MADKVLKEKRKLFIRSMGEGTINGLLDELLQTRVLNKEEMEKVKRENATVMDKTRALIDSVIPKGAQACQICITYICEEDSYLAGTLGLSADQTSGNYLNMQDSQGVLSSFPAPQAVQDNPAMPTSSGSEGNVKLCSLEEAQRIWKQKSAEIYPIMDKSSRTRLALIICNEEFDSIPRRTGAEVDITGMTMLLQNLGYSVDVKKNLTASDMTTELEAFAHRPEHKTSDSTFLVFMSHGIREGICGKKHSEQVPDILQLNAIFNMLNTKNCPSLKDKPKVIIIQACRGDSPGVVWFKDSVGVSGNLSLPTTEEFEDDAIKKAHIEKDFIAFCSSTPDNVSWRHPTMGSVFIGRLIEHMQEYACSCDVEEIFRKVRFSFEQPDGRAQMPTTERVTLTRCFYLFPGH

| SMILES | IC50 |
| --- | --- |
| O=C1C(=O)N(Cc2cn(CCF)nn2)c2ccc(S(=O)(=O)N3CC[C@H]3COc3cccnc3)cc21 | > 20 µM |
| O=C1C(=O)N(Cc2ccc(OCCF)cc2)c2ccc(S(=O)(=O)N3CC[C@H]3COc3ccccc3)cc21 | > 20 µM |
| O=C1C(=O)N(Cc2ccc(OCCOCCF)cc2)c2ccc(S(=O)(=O)N3CC[C@H]3COc3ccccc3)cc21 | > 50 µM |
| COc1ccc(CN2C(=O)C(=O)c3cc(S(=O)(=O)N4CC[C@H]4COc4cccnc4)ccc32)cc1 | > 15 µM |
| O=C1C(=O)N(Cc2cn(CCF)nn2)c2ccc(S(=O)(=O)N3CCC[C@H]3COc3cccnc3)cc21 | > 20 µM |
| O=C1C(=O)N(Cc2cn(CCF)nn2)c2ccc(S(=O)(=O)N3CC[C@H]3COc3ccc(F)cc3F)cc21 | > 20 µM |
| O=C1C(=O)N(Cc2ccc(OCCF)cc2)c2ccc(S(=O)(=O)N3CC[C@H]3COc3cccnc3)cc21 | > 10 µM |
| O=C1C(=O)N(Cc2ccc(OCCF)cc2)c2ccc(S(=O)(=O)N3CC[C@H]3COc3ccc(F)cc3F)cc21 | > 50 µM |
| O=C1C(=O)N(Cc2ccc(OCCF)cc2)c2ccc(S(=O)(=O)N3CCC[C@H]3COc3ccc(F)cc3F)cc21 | > 50 µM |

target: T3, Caspase-6 (Homo sapiens, UniProt P55212); assay: Inhibition of caspase 6 by fluorometric assay; procedure, shortened: as §1
T3 sequence (P55212 whole entry): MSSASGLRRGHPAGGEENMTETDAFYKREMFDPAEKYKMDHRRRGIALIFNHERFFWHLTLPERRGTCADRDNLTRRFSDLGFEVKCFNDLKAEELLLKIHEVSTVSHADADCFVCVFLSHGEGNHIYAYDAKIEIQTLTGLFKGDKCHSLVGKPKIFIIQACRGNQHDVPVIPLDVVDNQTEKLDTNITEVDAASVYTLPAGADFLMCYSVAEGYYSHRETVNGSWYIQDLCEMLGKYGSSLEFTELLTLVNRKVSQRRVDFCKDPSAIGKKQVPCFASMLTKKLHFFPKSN

| SMILES | IC50 |
| --- | --- |
| O=C1C(=O)N(Cc2cn(CCF)nn2)c2ccc(S(=O)(=O)N3CC[C@H]3COc3cccnc3)cc21 | 7.75 µM |
| O=C1C(=O)N(Cc2ccc(OCCF)cc2)c2ccc(S(=O)(=O)N3CC[C@H]3COc3ccccc3)cc21 | 4.93 µM |
| O=C1C(=O)N(Cc2ccc(OCCOCCF)cc2)c2ccc(S(=O)(=O)N3CC[C@H]3COc3ccccc3)cc21 | > 10 µM |
| COc1ccc(CN2C(=O)C(=O)c3cc(S(=O)(=O)N4CC[C@H]4COc4cccnc4)ccc32)cc1 | 9.2 µM |
| O=C1C(=O)N(Cc2cn(CCF)nn2)c2ccc(S(=O)(=O)N3CCC[C@H]3COc3cccnc3)cc21 | 13.4 µM |
| O=C1C(=O)N(Cc2cn(CCF)nn2)c2ccc(S(=O)(=O)N3CC[C@H]3COc3ccc(F)cc3F)cc21 | 4.7 µM |
| O=C1C(=O)N(Cc2ccc(OCCF)cc2)c2ccc(S(=O)(=O)N3CC[C@H]3COc3cccnc3)cc21 | 8.7 µM |
| O=C1C(=O)N(Cc2ccc(OCCF)cc2)c2ccc(S(=O)(=O)N3CC[C@H]3COc3ccc(F)cc3F)cc21 | 3.48 µM |
| O=C1C(=O)N(Cc2ccc(OCCF)cc2)c2ccc(S(=O)(=O)N3CCC[C@H]3COc3ccc(F)cc3F)cc21 | 9.12 µM |

target: T4, Caspase-7 (Homo sapiens, UniProt P55210); assay: Inhibition of caspase 7 by fluorometric assay
T4 sequence (P55210 whole entry): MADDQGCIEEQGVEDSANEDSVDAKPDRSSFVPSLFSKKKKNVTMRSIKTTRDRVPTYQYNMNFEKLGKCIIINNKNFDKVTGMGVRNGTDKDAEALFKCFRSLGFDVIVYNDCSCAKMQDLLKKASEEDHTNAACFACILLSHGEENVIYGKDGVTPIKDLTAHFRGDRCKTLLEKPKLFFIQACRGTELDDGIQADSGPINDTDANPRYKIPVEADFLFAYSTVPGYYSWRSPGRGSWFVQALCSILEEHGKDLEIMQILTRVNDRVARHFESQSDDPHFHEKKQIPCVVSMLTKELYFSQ

| SMILES | IC50 |
| --- | --- |
| O=C1C(=O)N(Cc2cn(CCF)nn2)c2ccc(S(=O)(=O)N3CC[C@H]3COc3cccnc3)cc21 | 6.1 nM |
| O=C1C(=O)N(Cc2ccc(OCCF)cc2)c2ccc(S(=O)(=O)N3CC[C@H]3COc3ccccc3)cc21 | 26.1 nM |
| O=C1C(=O)N(Cc2ccc(OCCOCCF)cc2)c2ccc(S(=O)(=O)N3CC[C@H]3COc3ccccc3)cc21 | 28.9 nM |
| COc1ccc(CN2C(=O)C(=O)c3cc(S(=O)(=O)N4CC[C@H]4COc4cccnc4)ccc32)cc1 | 10.2 nM |
| O=C1C(=O)N(Cc2cn(CCF)nn2)c2ccc(S(=O)(=O)N3CC[C@H]3COc3ccc(F)cc3F)cc21 | 15.3 nM |
| O=C1C(=O)N(Cc2ccc(OCCF)cc2)c2ccc(S(=O)(=O)N3CC[C@H]3COc3cccnc3)cc21 | 17.6 nM |
| O=C1C(=O)N(Cc2ccc(OCCF)cc2)c2ccc(S(=O)(=O)N3CC[C@H]3COc3ccc(F)cc3F)cc21 | 15.4 nM |
| O=C1C(=O)N(Cc2ccc(OCCF)cc2)c2ccc(S(=O)(=O)N3CCC[C@H]3COc3ccc(F)cc3F)cc21 | 12.3 nM |

target: Caspase-8 (Homo sapiens, UniProt Q14790); assay: Inhibition of caspase 8 by fluorometric assay; procedure, shortened: as §1
Sequence (Q14790 217-374 limits assumed): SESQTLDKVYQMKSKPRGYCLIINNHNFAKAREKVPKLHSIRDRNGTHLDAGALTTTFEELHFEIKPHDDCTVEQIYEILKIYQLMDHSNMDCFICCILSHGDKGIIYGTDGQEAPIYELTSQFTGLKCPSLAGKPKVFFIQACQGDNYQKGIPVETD
Sequence (Q14790 385-479 limits assumed): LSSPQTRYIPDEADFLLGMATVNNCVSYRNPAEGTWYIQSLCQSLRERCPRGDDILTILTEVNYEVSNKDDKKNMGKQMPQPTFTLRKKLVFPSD

| SMILES | IC50 |
| --- | --- |
| O=C1C(=O)N(Cc2cn(CCF)nn2)c2ccc(S(=O)(=O)N3CC[C@H]3COc3cccnc3)cc21 | > 50 µM |
| O=C1C(=O)N(Cc2ccc(OCCF)cc2)c2ccc(S(=O)(=O)N3CC[C@H]3COc3ccccc3)cc21 | > 25 µM |
| O=C1C(=O)N(Cc2ccc(OCCOCCF)cc2)c2ccc(S(=O)(=O)N3CC[C@H]3COc3ccccc3)cc21 | > 50 µM |
| COc1ccc(CN2C(=O)C(=O)c3cc(S(=O)(=O)N4CC[C@H]4COc4cccnc4)ccc32)cc1 | > 50 µM |
| O=C1C(=O)N(Cc2cn(CCF)nn2)c2ccc(S(=O)(=O)N3CCC[C@H]3COc3cccnc3)cc21 | > 50 µM |
| O=C1C(=O)N(Cc2cn(CCF)nn2)c2ccc(S(=O)(=O)N3CC[C@H]3COc3ccc(F)cc3F)cc21 | > 50 µM |
| O=C1C(=O)N(Cc2ccc(OCCF)cc2)c2ccc(S(=O)(=O)N3CC[C@H]3COc3cccnc3)cc21 | > 50 µM |
| O=C1C(=O)N(Cc2ccc(OCCF)cc2)c2ccc(S(=O)(=O)N3CC[C@H]3COc3ccc(F)cc3F)cc21 | > 50 µM |
| O=C1C(=O)N(Cc2ccc(OCCF)cc2)c2ccc(S(=O)(=O)N3CCC[C@H]3COc3ccc(F)cc3F)cc21 | > 50 µM |
